Screening data: PubChem, several laboratories
Only some compounds are listed: those with a hit (about 2.3% of all), similar ones and a draw of the others.
NPY-Y2 PAM-ag = potentiates or activates human NPY-Y2 receptor; cells expressing NPY-Y2, potentiator/agonist read-out; activation, % at 3.6 µM; 0.45% of 220,000 active; AID 1359; in the data active = activation above about 27%;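 also: cells stimulated with NPY near EC25 plus isoproterenol at EC100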
Target sequence (P49146 whole entry, looked up): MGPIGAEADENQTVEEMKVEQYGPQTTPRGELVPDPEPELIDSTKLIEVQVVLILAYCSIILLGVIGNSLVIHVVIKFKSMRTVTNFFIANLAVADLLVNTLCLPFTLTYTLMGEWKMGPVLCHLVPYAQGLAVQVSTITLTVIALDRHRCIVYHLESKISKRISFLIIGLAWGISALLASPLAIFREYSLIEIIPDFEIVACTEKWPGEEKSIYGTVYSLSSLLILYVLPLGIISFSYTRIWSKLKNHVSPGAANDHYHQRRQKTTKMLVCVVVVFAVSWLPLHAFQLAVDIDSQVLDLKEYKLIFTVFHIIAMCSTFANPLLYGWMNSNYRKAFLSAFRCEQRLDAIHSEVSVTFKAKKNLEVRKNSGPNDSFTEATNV
Tb hexokinase = T. brucei hexokinase 1 inhibition. recombinant TbHK1, G6PDH-coupled NADH A340. inhibition, % at 10 µM. 0.11% of 220,000 active. AID 1430;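 active = inhibition of 50% or more in the single-dose primary screen; inactive = inhibition below 50%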
m-calpain inh = calpain II (pig) inhibition | purified calpain II, fluorogenic peptide substrate, 30 min | inhibition, % at 16 µM | 0.37% of 220,000 active | AID 1236;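 active = inhibition above about 50%, limit read from the data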
NPY Y1 blocker = NPY-Y1 (human) receptor antagonism; inhibition, % at 3.6 µM; 1% of 200,000 active; HEK293-CNG Y1 cells, membrane potential fluorescence; NPY at EC95, then isoproterenol; P25929;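 active = inhibition above the campaign mean inhibition of all tested compounds plus 3 SD, cut at about 20% in these data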
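Material: HEK293 cells with Y1 receptor plus CNG channel; times: compound incubation 1 h at room temperature, readout 45 min post-stimulation; signal: fluorescence, membrane potential probe; read-out basis: fluorescence ratio normalized to % inhibition between controls; benchmarks: full-block control isoproterenol-only wells, zero-block control NPY plus isoproterenol wells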
NPY-Y1 PAM-ag = potentiators or agonists of human neuropeptide Y receptor Y1 | NPY-Y1 expressing cells, potentiator/agonist activation | activation, % at 3.6 µM | 0.37% of 220,000 active; in the data active = activation above about 33%, passing the limit was not always enough;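 also: cells stimulated with NPY at EC10 then isoproterenol at EC100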
NPY-Y2 antag = NPY-Y2 (human) receptor antagonism; 0.99% of 140,000 active; P49146; AID 793; inhibition, % at 2.7 µM; NPY-Y2 expressing cells, antagonist mode; in the data active = inhibition above about 17%
NPY-Y2 pot conf = confirmation of human NPY-Y2 receptor potentiators or agonists. AID 1539. cell-based NPY-Y2 potentiator/agonist assay. activation, % at 3.6 µM. shares compounds with NPY-Y2 PAM-ag. 20% of 450 active; in the data active = activation above about 33%
NPY-Y1 counter = NPY-Y1 potentiation or agonism as NPY-Y2 counter-screen; Y1 HEK293-CNG cells, membrane potential fluorescence; 20% of 450 active; AID 1651; shares compounds with NPY-Y2 PAM-ag; activation, % at 3.6 µM; in the data active = activation above about 45%;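 also: cells stimulated with submaximal NPY then isoproterenol with phosphodiesterase inhibitor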
NPY-Y1 agonist 2 = counter-screen for NPY-Y2 potentiators: agonists of human NPY-Y1; shares compounds with NPY-Y2 PAM-ag; HEK293 Y1-CNGC, membrane potential fluorescence, agonism; activation, % at 3.6 µM; 37% of 450 active;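 active = activation above the mean of DMSO-only control wells plus 3 SD, cut at about 18% in these data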;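 also: cells stimulated with 1 µM isoproterenol plus the PDE inhibitor Ro 20-1724; Y1 agonists lower the membrane potential dye signal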
CNGC inhibitor = counter-screen for NPY-Y2 potentiators: inhibitors of CNG channel activity; 32% of 450 active; shares compounds with NPY-Y2 PAM-ag; inhibition, % at 3.6 µM; HEK293-CNG parental, isoproterenol cAMP, membrane potential fluorescence; AID 1703;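 active = inhibition above the control-well mean plus 3 SD of those wells, cut at about 22% in these data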
NPY-Y2 ag 2 = counter-screen for NPY-Y2 potentiators: agonists of human NPY-Y2; HEK293 Y2/CNGC cells, membrane potential fluorescence, agonist mode; activation, % at 3.6 µM; shares compounds with NPY-Y2 PAM-ag; 56% of 450 active;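 active = activation above the mean of solvent-only control wells plus 3 SD, cut at about 10% in these data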;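 also: cells stimulated by isoproterenol with no NPY added so direct agonism is tested; agonism lowers probe fluorescence through less cAMP and CNG channel opening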
Numbers stand for hits; – = inactive; · = not tested or not shown.

SMILES | NPY-Y2 PAM-ag | Tb hexokinase | m-calpain inh | NPY Y1 blocker | NPY-Y1 PAM-ag | NPY-Y2 antag | NPY-Y2 pot conf | NPY-Y1 counter | NPY-Y1 agonist 2 | CNGC inhibitor | NPY-Y2 ag 2
CCOc1ccc(NC(=O)CCCc2cc(-c3ccc(OCC)cc3)on2)cc1 | – | – | – | – | – | – | · | · | · | · | ·
O=[N+]([O-])/C=C1/CCCCCN1 | – | – | – | – | – | · | · | · | · | · | ·
COC(=O)c1[nH]c2c(c1C)C(=O)CC(c1ccccc1)C2 (configuration not stated) | – | – | – | – | – | – | · | · | · | · | ·
COc1ccc(C2=NN(C(=O)CSc3nc4ccccc4s3)C(c3ccc(OC)cc3)C2)cc1 (configuration not stated) | – | – | – | – | – | – | · | · | · | · | ·
COC(=O)c1cccc(NC(=O)c2cccnc2C(=O)O)c1C | – | – | – | – | – | · | · | · | · | · | ·
CS(=O)(=O)NCc1nnc(SCc2ccccc2C(F)(F)F)o1 | – | – | – | – | – | – | · | · | · | · | ·
Cc1cc(C)n(-c2ccc(C(=O)Nc3ccc(S(=O)(=O)NCc4ccco4)cc3)cc2)n1 | 38 | – | – | – | – | – | – | – | – | – | –
Cc1ncsc1CCC(=O)N1CCCC(C(=O)c2ccc3c(c2)OCO3)C1 (configuration not stated) | – | – | – | – | – | · | · | · | · | · | ·
CCOC(=O)C1CCN(c2ncnc3c2cnn3-c2ccc(Cl)cc2)CC1 | 48 | – | – | – | – | – | – | – | – | – | –
Fc1ccc(Cn2c(-c3cscn3)nc3ccccc32)c(Cl)c1 | – | – | – | – | – | – | · | · | · | · | ·
O=C(CN1CCN(Cc2ccc(Cl)cc2)CC1)N/N=C/c1cccc(F)c1 | 99 | – | – | · | – | · | – | – | – | – | –
Cc1cc(C)c2c(CC(=O)NN(C)C)coc2c1 | – | – | – | – | – | · | · | · | · | · | ·
O=C(N/N=C/c1ccc(N2CCOCC2)cc1)c1ccccc1OCCOc1ccccc1 | – | – | – | – | – | · | · | · | · | · | ·
CC1CCN(S(=O)(=O)c2ccc(NC(=O)CCN3C(=O)c4ccccc4C3=O)cc2)CC1 | – | – | – | – | – | – | · | · | · | · | ·
C#CCSc1nc(N)c2c(n1)OC(N)=C(C#N)C2c1cccnc1 (configuration not stated) | 58 | – | – | – | – | · | – | – | – | – | –
CC(C)NC[C@@H](O)c1ccc(O)c(O)c1 | 52 | – | – | – | – | – | 54 | 51 | 73 | 57 | 54
CC(=O)Nc1ccc(CN2CCCC(C(=O)c3ccc(C(F)(F)F)cc3)C2)cc1 (configuration not stated) | – | – | – | – | – | · | · | · | · | · | ·
CCn1ncc([N+](=O)[O-])c1C(=O)NC1CCCCC1 | – | – | – | – | – | · | · | · | · | · | ·
O=C(O)CCSc1nnc(-c2ccc3c(c2)OCO3)o1 | – | – | – | – | – | – | · | · | · | · | ·
O=C(O)C1CC1C(=O)Nc1cc(F)ccc1F (configuration not stated) | 28 | – | – | – | – | · | – | – | – | – | –
CC1(C)C=C(c2ccc(O)cc2)CC(C)(C)N1 | 36 | – | – | – | – | – | – | – | – | – | –
CCOc1ccc(C2CC(c3cccc(OC)c3OC)n3nnnc3N2)cc1Cl (configuration not stated) | – | – | – | – | – | – | · | · | · | · | ·
Cc1cccc(C)c1Nc1c(-c2ccc(N3CCOCC3)cc2)nc2ncccn12 | 43 | – | – | – | – | – | 91 | 111 | 96 | 83 | 97
COc1ccc(-c2csc(N3CCN(c4cc(C)nc5ccccc45)CC3)n2)cc1OC | 32 | – | – | – | – | · | 40 | – | – | 33 | 29
CC(C)(C)C(=O)Cn1ncc(Br)c(Br)c1=O | – | – | – | – | – | · | · | · | · | · | ·
SMILES | NPY-Y2 PAM-ag | Tb hexokinase | m-calpain inh | NPY Y1 blocker | NPY-Y1 PAM-ag | NPY-Y2 antag | NPY-Y2 pot conf | NPY-Y1 counter | NPY-Y1 agonist 2 | CNGC inhibitor | NPY-Y2 ag 2
CSc1nc(-c2ccc(F)cc2)cc(=O)[nH]1 | – | – | – | – | – | – | · | · | · | · | ·
O=S(=O)(/N=C(/Nc1ccc(F)cc1F)c1ccccc1)c1ccc(Br)cc1 | – | – | – | – | – | – | · | · | · | · | ·
N#Cc1cc(S(=O)(=O)c2ccc(Cl)cc2)c(N)[nH]c1=O | 54 | – | – | – | – | · | – | – | – | – | –
CCO[C@H]1OC(C(N)=O)=C[C@@H](c2ccccc2)[C@@H]1CCCO | – | – | – | – | – | · | · | · | · | · | ·
O=C(CSc1nnc(-c2ccccc2)n1-c1ccccc1)c1ccc[nH]1 | – | – | – | – | – | – | · | · | · | · | ·
O=C(CCl)NC(=O)NC12CC3CC(CC(C3)C1)C2 | 41 | – | – | – | – | – | – | 49 | 35 | – | 27
Cc1cc(C)n(-c2ncc3c(n2)N(CCO)CCOC3=O)n1 | 73 | – | – | · | – | · | – | – | – | – | –
CCc1noc(C)c1C(=O)Nc1ncc(C)s1 | 32 | – | – | – | – | – | – | – | – | – | –
Cc1cccc2c(N)c3c(nc12)CCCC3 (tested in a mixture with another compound) | 49 | – | – | – | – | · | 52 | 64 | – | – | 48
C#CC(=O)N(c1ccc(OC)cc1OC)C(C(=O)NC1CCCC1)c1cccs1 (configuration not stated) | 35 | – | – | – | – | · | – | – | – | 48 | 21
CC1CCCN(C(=O)c2ccc3c(c2NCCO)C(=O)c2ccccc2C3=O)C1 (configuration not stated) | 31 | – | – | – | – | – | 46 | 62 | 38 | 31 | 42
CC1CCN(c2nc(-c3cccnc3)nc3scc(-c4ccccc4)c23)CC1 | – | – | – | – | – | – | · | · | · | · | ·
COc1ccc(C(=O)NCC(=O)OCC(=O)Nc2cccc(S(=O)(=O)N3CCCC3)c2)cc1 | – | – | – | · | – | · | · | · | · | · | ·
O=c1[nH]c(/C=C\c2cccnc2)c([N+](=O)[O-])c(=O)[nH]1 | 37 | – | – | – | – | · | – | – | 39 | 27 | 31
Cc1ccc(-c2cnn(-c3cccc(C(F)(F)F)c3)c2N)cc1 | 35 | – | – | – | – | – | 52 | 58 | 44 | 32 | 60
CCCc1nc2ccccc2c(C(=O)OCC(=O)NCc2ccc3c(c2)OCO3)c1CC | – | – | – | – | – | – | · | · | · | · | ·
CN(CCO)c1nc(N)c2c(N)nc3c(c2c1C#N)CC(=O)N3Cc1cccs1 | 40 | – | – | – | – | · | – | – | – | – | –
Cc1sc2nc(SCc3ccc(C(=O)O)cc3)n(Cc3ccco3)c(=O)c2c1C | 56 | – | – | · | – | · | – | – | 32 | – | 22
